Shown are actives, neighbours in structure and some others; about 1.6% of the full set was active somewhere.
NR1D1 modulator = modulates human Rev-erb alpha binding to DNA | Rev-erbα–FITC-DNA binding, fluorescence polarization, 90 min | AID 1259318 | 370,000 compounds, 0.79% hits | P20393 | activity, % at 10 µM;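 active = activity above about 14%, limit read from the data; passing the limit was not always enough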
NR2E3 ag-1 = agonists of human nuclear receptor NR2E3 | 320,000 compounds, 0.12% hits | GST-NR2E3/biotin-RetCOR TR-FRET, 1536-well | inhibition of corepressor binding, % at 4.78 µM | Q9Y5X4;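 active = percent inhibition above the cutoff of mean plus 3 SD of all tested compounds, set per screening campaign, cut at about 20% in these data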
Target sequence (Q9Y5X4 whole entry, looked up): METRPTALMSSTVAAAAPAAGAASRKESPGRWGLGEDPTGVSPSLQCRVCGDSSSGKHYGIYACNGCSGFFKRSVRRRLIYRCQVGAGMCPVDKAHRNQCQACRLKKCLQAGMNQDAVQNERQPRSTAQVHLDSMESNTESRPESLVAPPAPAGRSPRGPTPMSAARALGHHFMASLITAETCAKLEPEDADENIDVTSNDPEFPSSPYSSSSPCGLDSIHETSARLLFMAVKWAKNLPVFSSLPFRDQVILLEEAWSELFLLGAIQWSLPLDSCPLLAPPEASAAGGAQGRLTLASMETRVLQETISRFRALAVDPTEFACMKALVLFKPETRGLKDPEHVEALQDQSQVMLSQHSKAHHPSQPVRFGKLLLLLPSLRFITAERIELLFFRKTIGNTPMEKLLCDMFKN
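Assay system: NR2E3–RetCOR corepressor complex. Quantity: 1.35 nM GST-NR2E3. Buffer or medium: pH 7.5 Tris-based buffer. Reagent: biotinylated RetCOR corepressor at 7 nM final. Schedule: 5 h at 4 °C. Detection: TR-FRET, emission read at 617 and 671 nm. Replicates: one well per compound, singlicate testing.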
PG9 binder = PG9 antibody binding by small molecule; TR-FRET gp120-PG9 antibody binding; inhibition, % at 6.7 µM; 360,000 compounds, 0.43% hits; AID 624416; in the data active = inhibition above about 8.5%
NR2E3 ag-2 = human photoreceptor-specific nuclear receptor agonism | Q9Y5X4 | CHO-S Gal4-NCOR/VP16-NR2E3 two-hybrid, luciferase | inhibition of corepressor binding, % at 3.98 µM | 360,000 compounds, 0.35% hits | AID 602229;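 active = inhibition above the mean of all tested compounds plus 3 SD, cut at about 70% in these data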;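 also: higher means lower luciferase signal from less NR2E3 corepressor binding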
VLA-4 inh = inhibition in a human VLA-4 binding assay. P13612. VLA-4 expressing cells, ligand binding flow cytometry. inhibition, % (about 7 µM as worked out from the volumes in the protocol). 330,000 compounds, 0.2% hits; in the data active = inhibition above about 50%
PG9 bind confirm = confirmation of small molecules binding HIV-1 gp120 antibody PG9; shares compounds with PG9 binder; TR-FRET PG9 antibody binding, biochemical; inhibition, % at 6.7 µM; 1,500 compounds, 90% hits; AID 651571; in the data active = inhibition above about 9%
PGV04 counter = PGV04 control antibody binding, counter-screen; inhibition, % at 6.7 µM; shares compounds with PG9 binder; AID 651604; TR-FRET PGV04 antibody-gp120 binding, biochemical; 1,500 compounds, 95% hits; in the data active = inhibition above about 9.5%
PG9 bind DR = PG9 antibody binding, dose response; shares compounds with PG9 binder; TR-FRET PG9 antibody-gp120 binding inhibition; IC50, µM; 95 tested, under 10 active; AID 651848; in the data active = IC50 below about 10 µM
PGV04 DR counter = binds control antibody PGV04 in PG9 counter-screen. IC50, µM. shares compounds with PG9 binder. 95 compounds, 20% hits. AID 651937. TR-FRET binding to control antibody PGV04
PG126 binding DR = binds control antibody PG126 in PG9 counter-screen; shares compounds with PG9 binder; TR-FRET binding to antibody PG126, counterscreen; IC50, µM; 95 compounds, 20% hits; AID 651939
Numbers stand for hits; - = inactive; . = no result given. Rule as the data show it, unless noted: active = IC50 below about 9 µM; inactive = the rest.

SMILES	NR1D1 modulator	NR2E3 ag-1	PG9 binder	NR2E3 ag-2	VLA-4 inh	PG9 bind confirm	PGV04 counter	others
CCN=C1SC(C(N)=O)CC(=O)N1CC (stereo not drawn)	-	-	9.0	-	-	-	17.8
O=C(O)C1C2CCC(O2)C1C(=O)Nc1ccccc1Br (stereo not drawn)	-	-	-	-	-	.	.
CCN(CC)c1nc2ccccc2nc1C(C#N)C(=O)NCCCOC (stereo not drawn)	-	-	-	-	-	.	.
CC1CC(C)CN(S(=O)(=O)c2ccc(C(=O)NCc3ccco3)cc2)C1 (stereo not drawn)	-	-	-	-	-	.	.
COC(=O)Nc1nc(-c2ccccc2)c(C(=O)c2ccccc2)s1	-	-	20.1	-	-	19.4	19.4	PG9 bind DR=-;PGV04 DR counter=-;PG126 binding DR=-
CCn1c(=S)[nH]c2scc(-c3cccs3)c2c1=O	-	.	10.9	-	.	-	11.1
CNC(=O)c1c[nH]c2ccc(S(=O)(=O)Nc3ccccc3F)cc2c1=O	-	-	12.0	-	-	22.7	25.2
COc1ccc(C(=O)Nc2ccc(S(=O)(=O)N3CCCC3)cc2)c(OC)c1	-	-	11.4	-	-	13.3	17.2
CC(=O)c1cc2c(cc1NC(=O)CSc1ccc(S(=O)(=O)N(C)C)cn1)OCO2	-	-	-	-	-	.	.
CCCCNC(=O)C1(C(=O)c2ccc(OC)cc2)CC(c2ccccc2C(F)(F)F)=NO1 (stereo not drawn)	-	.	.	.	.	.	.
O=C(CSc1ccc2nnc(-c3cccc(F)c3)n2n1)N1CCCc2ccccc21	-	-	9.1	-	-	18.5	38.6
Cn1cc(CCCC(=O)NCc2ccccc2)c2ccccc21	-	-	-	-	-	.	.
CCN1C(=C(C#N)C#N)C=Cc2cc(C)ccc21	-	-	22.8	-	-	20.1	31.4
COc1ccc(NC(=O)CSc2nncc3ccccc23)cc1	-	-	-	-	-	.	.
O=C(Nc1ccc(Cl)cc1Cl)OC1CCC12CCC(c1ccccc1)CC2 (stereo not drawn)	-	.	.	.	.	.	.
Cc1cc(C)cc(-c2nnc(SCC(=O)Nc3cc(C)on3)o2)c1	-	.	13.7	-	.	21.6	33.8
Cc1ccc(S(=O)(=O)N(C)Cc2cc3cc(C)ccc3[nH]c2=O)cc1	-	-	16.8	-	-	28.1	44.3
COC(=O)c1cc2oc3ccccc3c2n1CC(=O)N1CCCc2ccccc21	-	-	11.6	-	-	11.6	19.7
O=C(Nc1nnc(SCc2c(Cl)cccc2Cl)s1)c1ccc2ncsc2c1	.	-	.	.	-	.	.
C[C@H]1[C@H](NC(=O)c2ccc(Cl)c(Cl)c2)CC[C@@]23CCCN2C(=O)CCC[C@@H]13	-	.	.	.	.	.	.
C#CCN(CC=C)Cc1ccc(OC)cc1OC	-	.	.	.	.	.	.
C=CCc1cccc(C=NNC(=O)c2ccco2)c1O	-	.	.	.	.	.	.
CC(=O)c1ccc(NC(=O)c2ccc(-n3cnnn3)cc2)cc1	-	.	17.0	-	.	33.1	45.8
COc1cccc(N2CCN(CC(=O)N(C)Cc3ccccc3Cl)CC2)c1	-	.	.	.	.	.	.
CC(=O)c1sc(C(C)(C)C)cc1NC(=O)CCC(=O)O	-	-	10.4	-	-	19.0	22.8
SMILES	NR1D1 modulator	NR2E3 ag-1	PG9 binder	NR2E3 ag-2	VLA-4 inh	PG9 bind confirm	PGV04 counter	others
COc1ccc(-c2nc(CS(=O)CC(=O)NC3CCC(C)CC3)c(C)o2)cc1OC (stereo not drawn)	-	-	-	-	-	.	.
CCc1ccc(-c2nc3ccc(Br)cc3c(C(=O)O)c2C)s1	-	.	27.0	-	-	33.0	58.8
O=C(Nc1ccsc1C(=O)NC1CCCCC1)c1ccccc1	-	-	28.5	-	-	24.9	31.1
COC(=O)[C@]12C[C@H](CC(=O)NCc3ccccc3)C(=O)N(Cc3ccco3)C1=C[C@H](C1CCCC1)O[C@@H]2C	-	.	.	.	.	.	.
Cc1cc(C)c2c(=O)[nH]c(SCC(=O)c3ccc(C(C)C)cc3)nc2n1	-	-	32.0	-	-	59.4	75.8
COc1cccc(N2C(=NC(=O)c3ccccc3)SC3CS(=O)(=O)CC32)c1 (stereo not drawn)	-	-	11.2	-	-	10.3	14.3
COCCNC(=O)/C(C#N)=C/c1ccc(O)c([N+](=O)[O-])c1	-	-	-	-	-	.	.
O=C1CCC[C@H]2Cc3nc4cccc(Cl)c4cc3C[C@]23CCCN13	-	.	.	.	.	.	.
Cc1c(CC(=O)N2CCN(C(=O)C3COc4ccccc4O3)CC2)c(=O)oc2c(C)c(O)ccc12 (stereo not drawn)	-	-	-	-	-	.	.
CCCCn1nnc(NC(=O)c2sc3cc(Cl)ccc3c2Cl)n1	-	-	14.5	-	-	26.5	36.5
Cc1sc2ncnc(N3CCC(C(=O)Nc4ccccc4C(C)(C)C)CC3)c2c1C	-	-	12.6	-	-	17.1	21.0
O=C(NC1CCSc2ccccc21)c1ccc(Cl)c(S(=O)(=O)N2CCOCC2)c1 (stereo not drawn)	-	-	-	-	-	.	.
CCc1c(C(=O)Nc2cc(C)ccc2OC)[nH]c(C)c1C(C)=O	-	-	19.9	-	-	18.6	24.1
C#CCNC(=O)C[C@H]1C[C@@]2(C(=O)OC)C(=C[C@H](C(C)(C)C)O[C@@H]2C)N(Cc2cccc3ccccc23)C1=O	-	.	.	.	.	.	.
COc1cccc(NC(=O)c2cnc(SCC(=O)NCc3ccc4c(c3)OCO4)n(C)c2=O)c1	-	-	25.6	-	-	30.4	43.4
CC(=O)c1c(C)[nH]c(C(=O)Nc2ccc(C)cc2Br)c1C	-	-	10.3	-	-	-	10.9
C=CCN=C1NC(CCc2ccccc2)C(C(=O)OC)=C(C)N1Cc1ccccc1C(F)(F)F (stereo not drawn)	-	.	-	.	.	.	.
COc1ccc(-c2cn3c(C)c(C(=O)Nc4cc(NC(C)=O)ccc4OC)sc3n2)cc1	-	-	12.4	-	-	9.8	31.5
Cc1cccc(CC2S/C(=N/c3cccc(C)n3)NC2=O)c1 (stereo not drawn)	-	-	12.9	-	-	18.0	23.9
COC(CNC(=O)[C@H](Cc1ccccc1)NC(C)(C)C(=O)NC1CCCCC1)OC	-	.	.	.	.	.	.
CC1(C)Cc2nc3oc4c(=S)nc[nH]c4c3cc2CO1	-	-	18.7	-	-	10.9	11.9
Cn1ccc2c(N3c4ccccc4CCc4ccccc43)cc3c(c21)C1CCC3O1 (stereo not drawn)	-	.	18.7	-	.	-	-

Screening data deposited in PubChem by several laboratories.
